Laboratory results: ChEMBL document CHEMBL5674890, “Selective inhibition of CBP/p300 HAT by A-485 results in suppression of lipogenesis and hepatic gluconeogenesis” (Cell Death Dis, 2020)
Active and inactive are the calls of the source. The rule behind the calls is not given here.

Legend:
Adipocyte = assay: Inhibition of lipogenesis in mouse adipocytes isolated stromal vascular cells assessed as decrease in ACC mRNA expression measured after 24 hrs by RT-qPCR assay; type: functional, cell-based
How it was run: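 Stromal vascular cells came from collagenase-digested inguinal WAT of C57BL/6 mice and were grown in DMEM/F12 with 10% FBS. At confluence, differentiation used insulin 5 μg/ml, dexamethasone 1 μM and IBMX 0.5 mM for 48 h, then insulin alone for 6 days. Fully differentiated day-8 adipocytes were exposed to A-485 for 24 h. Transcripts were quantified by RT-qPCR.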

Hepatocyte [1] = assay: Inhibition of glucogenesis in mouse primary hepatocytes stimulated with 100 uM 8-Br-cAMP assessed as decrease in glucose production at 3 uM measured after 24 hrs; type: functional, cell-based
How it was run: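 Two-step-perfusion primary mouse hepatocytes pretreated 16 h with 100 nM dexamethasone. Then incubated 24 h in glucose-free DMEM with 1 mM pyruvate, 10 mM lactate, 0.25% BSA, 100 μM 8-Br-cAMP and 3 μM test agent. Medium glucose measured colorimetrically. Mean ± SEM, three independent experiments.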

Hepatocyte [2] = assay: Inhibition of glucogenesis in mouse primary hepatocytes stimulated with 100 uM 8-Br-cAMP assessed as effect on PGC1alpha mRNA expression at 3 uM measured after 8 hrs by RT-qPCR assay; type: functional, cell-based
How it was run: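 Primary mouse hepatocytes treated with 3 μM compound and 100 μM 8-Br-cAMP for 8 h. Trizol RNA, SYBR Green RT-qPCR of the named transcript. Mean ± SEM, three independent experiments.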

Mus musculus [3] = assay: Anti-obesity activity in C57BL/6 mouse supplemented with high fat diet assessed as decrease in fasting blood glucose at 20 mg/kg/day, ip administered for 1 week; type: functional, organism-based; details: time 1.0 weeks
How it was run: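 Male C57BL/6 mice fed high-fat diet for 14 weeks from 5 weeks of age, then ip 20 mg·kg−1·day−1 for 7 days. Body weight, EchoMRI lean/fat mass, and random or 16 h-fasted blood glucose recorded, as the line states.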

Hepatocyte [4] = assay: Inhibition of glucogenesis in mouse primary hepatocytes stimulated with 100 uM 8-Br-cAMP assessed as decrease in C/EBPalpha protein expression at 3 uM measured after 12 hrs by western blot analysis; type: functional, cell-based
How it was run: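 Primary mouse hepatocytes incubated 12 h with 3 μM compound and 100 μM 8-Br-cAMP. Lysates western blotted for FOXO1, C/EBPα or PGC1α. Three independent experiments.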

Mus musculus [5] = assay: Anti-obesity activity in C57BL/6 mouse supplemented with normal chow diet assessed as decrease in total fat mass at 20 mg/kg/day, ip administered for 1 week measured by EchoMRI live analysis; type: functional; set-up: scale not given: the % may be the effect or the level left; details: time 1 weeks
How it was run: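 Normal-chow male C57BL/6 mice, 8 weeks old, ip 20 mg·kg−1·day−1 daily for 7 days. Total lean and fat mass measured in live animals by EchoMRI. Mean ± SEM, n = 5–9.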

Mus musculus [6] = assay: Inhibition of lipogenesis in C57BL/6 mouse supplemented with high-fat diet assessed as decrease in adipocyte size of WAT at 20 mg/kg/day, ip administered for 1 week; type: functional, organism-based; details: time 1.0 weeks
How it was run: (§1)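 Male C57BL/6 mice were fed high-fat diet for 14 weeks from 5 weeks of age, then injected ip with 20 mg·kg−1·day−1 for 7 days or given vehicle. Epididymal and inguinal WAT were weighed, examined by H&E, and analysed. Transcripts were measured by Trizol/SYBR Green RT-qPCR; proteins by western blot. n = 5–9; mean ± SEM.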

Mus musculus [7] = assay: Inhibition of hepatic lipogenesis in C57BL/6 mouse supplemented with normal chow diet assessed as decrease in total cholesterol level at 20 mg/kg/day, ip administered for 1 week; type: functional, organism-based; details: time 1.0 weeks
How it was run: (§2)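 Male C57BL/6 mice received ip A-485 at 20 mg·kg−1·day−1 for 7 days, versus vehicle. NCD mice were 8 weeks old. HFD mice had been on high-fat diet for 14 weeks from 5 weeks of age. Liver triglyceride and total cholesterol content was determined. n = 5–9; mean ± SEM.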

[8] = target: CREB-binding protein/Histone acetyltransferase p300 (Homo sapiens) (UniProt Q09472+Q92793); assay: Inhibition of CBP/p300 in human HEK293T cells expressing HA-FOXO1 stimulated with 100 uM 8-Br-cAMP assessed as decrease in FOXO1 abundance in nucleus at 3 uM measured after 24 hrs by immunofluorescence analysis; type: cell-based; details: time 3.0 hrs, in the assay text read “3 hrs” for “24 hrs”
How it was run: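 HEK293T cells transfected with HA-FOXO1 plasmid for 24 h, then treated 3 h with 3 μM compound and 100 μM 8-Br-cAMP. Staining steps: fixed in 10% formalin, permeabilized 0.1% Triton X100, blocked 5% BSA, anti-HA (1:200) overnight at 4 °C, FITC secondary, DAPI. Localization imaged by fluorescence microscopy.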

Mus musculus [9] = assay: Inhibition of hepatic lipogenesis in C57BL/6 mouse supplemented with high fat diet assessed as decrease in triglyceride level at 20 mg/kg/day, ip administered for 1 week; type: functional, organism-based; details: time 1.0 weeks; how it was run: as §2
Mus musculus [10] = assay: Inhibition of lipogenesis in C57BL/6 mouse supplemented with high-fat diet assessed as decrease in FASN mRNA expression at 20 mg/kg/day, ip administered for 1 week measured by RT-qPCR assay; type: functional, organism-based; details: time 1.0 weeks; how it was run: as §1
Mus musculus [11] = assay: Inhibition of lipogenesis in C57BL/6 mouse supplemented with normal chow diet assessed as decrease in FABP4 mRNA expression at 20 mg/kg/day, ip administered for 1 week measured measured by RT-qPCR assay; type: functional, organism-based; details: time 1.0 weeks
How it was run: (§3)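 Eight-week-old male C57BL/6 mice on normal chow were given 20 mg·kg−1·day−1 ip daily for 7 days or vehicle. Epididymal WAT was collected. Lipogenic, adipogenic and fatty-acid-oxidation transcripts were quantified by Trizol extraction and SYBR Green RT-qPCR. FAS, ACC, PPARγ and C/EBPα protein were assessed by western blot. n = 5–9; mean ± SEM.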

Mus musculus [12] = assay: Inhibition of lipogenesis in C57BL/6 mouse supplemented with normal chow diet assessed as decrease in C/EBPalpha mRNA expression at 20 mg/kg/day, ip administered for 1 week measured measured by RT-qPCR assay; type: functional, organism-based; details: time 1.0 weeks; how it was run: as §3
Mus musculus [13] = assay: Inhibition of hepatic lipogenesis in C57BL/6 mouse supplemented with normal chow diet assessed as effect on CPT1alpha mRNA expression at 20 mg/kg/day, ip administered for 1 week measured by RT-qPCR assay; type: functional, organism-based; details: time 1.0 weeks
How it was run: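 Normal-chow male C57BL/6 mice, 8 weeks old, were injected ip at 20 mg·kg−1·day−1 daily for 7 days or given vehicle. Liver RNA was extracted with Trizol, and fatty-acid-oxidation gene transcripts were quantified by SYBR Green RT-qPCR. n = 5–9; mean ± SEM.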

Mus musculus [14] = organism: Mus musculus; assay: Inhibition of glucogenesis in mouse assessed as decrease in hepatic FOXO1 protein expression measured by western blot analysis; type: functional, organism-based
How it was run: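 Livers from vehicle- or treated mice (ip 20 mg·kg−1·day−1 for 7 days) homogenized in lysis buffer; FOXO1 and C/EBPα analysed by western blot.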

Mus musculus [15] = assay: Anti-obesity activity in C57BL/6 mouse supplemented with normal chow diet assessed as effect on random blood glucose at 20 mg/kg/day, ip administered for 1 week; type: functional, organism-based; details: time 1.0 weeks
How it was run: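 8-week-old male C57BL/6 mice on normal chow, ip 20 mg·kg−1·day−1 for 7 days. Blood glucose measured randomly fed or after 6 h or 16 h fasting, as the line states. Mean ± SEM, n = 5–9.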

Chain of CREB-binding protein/Histone acetyltransferase p300 (Homo sapiens) (Q09472 whole entry, looked up): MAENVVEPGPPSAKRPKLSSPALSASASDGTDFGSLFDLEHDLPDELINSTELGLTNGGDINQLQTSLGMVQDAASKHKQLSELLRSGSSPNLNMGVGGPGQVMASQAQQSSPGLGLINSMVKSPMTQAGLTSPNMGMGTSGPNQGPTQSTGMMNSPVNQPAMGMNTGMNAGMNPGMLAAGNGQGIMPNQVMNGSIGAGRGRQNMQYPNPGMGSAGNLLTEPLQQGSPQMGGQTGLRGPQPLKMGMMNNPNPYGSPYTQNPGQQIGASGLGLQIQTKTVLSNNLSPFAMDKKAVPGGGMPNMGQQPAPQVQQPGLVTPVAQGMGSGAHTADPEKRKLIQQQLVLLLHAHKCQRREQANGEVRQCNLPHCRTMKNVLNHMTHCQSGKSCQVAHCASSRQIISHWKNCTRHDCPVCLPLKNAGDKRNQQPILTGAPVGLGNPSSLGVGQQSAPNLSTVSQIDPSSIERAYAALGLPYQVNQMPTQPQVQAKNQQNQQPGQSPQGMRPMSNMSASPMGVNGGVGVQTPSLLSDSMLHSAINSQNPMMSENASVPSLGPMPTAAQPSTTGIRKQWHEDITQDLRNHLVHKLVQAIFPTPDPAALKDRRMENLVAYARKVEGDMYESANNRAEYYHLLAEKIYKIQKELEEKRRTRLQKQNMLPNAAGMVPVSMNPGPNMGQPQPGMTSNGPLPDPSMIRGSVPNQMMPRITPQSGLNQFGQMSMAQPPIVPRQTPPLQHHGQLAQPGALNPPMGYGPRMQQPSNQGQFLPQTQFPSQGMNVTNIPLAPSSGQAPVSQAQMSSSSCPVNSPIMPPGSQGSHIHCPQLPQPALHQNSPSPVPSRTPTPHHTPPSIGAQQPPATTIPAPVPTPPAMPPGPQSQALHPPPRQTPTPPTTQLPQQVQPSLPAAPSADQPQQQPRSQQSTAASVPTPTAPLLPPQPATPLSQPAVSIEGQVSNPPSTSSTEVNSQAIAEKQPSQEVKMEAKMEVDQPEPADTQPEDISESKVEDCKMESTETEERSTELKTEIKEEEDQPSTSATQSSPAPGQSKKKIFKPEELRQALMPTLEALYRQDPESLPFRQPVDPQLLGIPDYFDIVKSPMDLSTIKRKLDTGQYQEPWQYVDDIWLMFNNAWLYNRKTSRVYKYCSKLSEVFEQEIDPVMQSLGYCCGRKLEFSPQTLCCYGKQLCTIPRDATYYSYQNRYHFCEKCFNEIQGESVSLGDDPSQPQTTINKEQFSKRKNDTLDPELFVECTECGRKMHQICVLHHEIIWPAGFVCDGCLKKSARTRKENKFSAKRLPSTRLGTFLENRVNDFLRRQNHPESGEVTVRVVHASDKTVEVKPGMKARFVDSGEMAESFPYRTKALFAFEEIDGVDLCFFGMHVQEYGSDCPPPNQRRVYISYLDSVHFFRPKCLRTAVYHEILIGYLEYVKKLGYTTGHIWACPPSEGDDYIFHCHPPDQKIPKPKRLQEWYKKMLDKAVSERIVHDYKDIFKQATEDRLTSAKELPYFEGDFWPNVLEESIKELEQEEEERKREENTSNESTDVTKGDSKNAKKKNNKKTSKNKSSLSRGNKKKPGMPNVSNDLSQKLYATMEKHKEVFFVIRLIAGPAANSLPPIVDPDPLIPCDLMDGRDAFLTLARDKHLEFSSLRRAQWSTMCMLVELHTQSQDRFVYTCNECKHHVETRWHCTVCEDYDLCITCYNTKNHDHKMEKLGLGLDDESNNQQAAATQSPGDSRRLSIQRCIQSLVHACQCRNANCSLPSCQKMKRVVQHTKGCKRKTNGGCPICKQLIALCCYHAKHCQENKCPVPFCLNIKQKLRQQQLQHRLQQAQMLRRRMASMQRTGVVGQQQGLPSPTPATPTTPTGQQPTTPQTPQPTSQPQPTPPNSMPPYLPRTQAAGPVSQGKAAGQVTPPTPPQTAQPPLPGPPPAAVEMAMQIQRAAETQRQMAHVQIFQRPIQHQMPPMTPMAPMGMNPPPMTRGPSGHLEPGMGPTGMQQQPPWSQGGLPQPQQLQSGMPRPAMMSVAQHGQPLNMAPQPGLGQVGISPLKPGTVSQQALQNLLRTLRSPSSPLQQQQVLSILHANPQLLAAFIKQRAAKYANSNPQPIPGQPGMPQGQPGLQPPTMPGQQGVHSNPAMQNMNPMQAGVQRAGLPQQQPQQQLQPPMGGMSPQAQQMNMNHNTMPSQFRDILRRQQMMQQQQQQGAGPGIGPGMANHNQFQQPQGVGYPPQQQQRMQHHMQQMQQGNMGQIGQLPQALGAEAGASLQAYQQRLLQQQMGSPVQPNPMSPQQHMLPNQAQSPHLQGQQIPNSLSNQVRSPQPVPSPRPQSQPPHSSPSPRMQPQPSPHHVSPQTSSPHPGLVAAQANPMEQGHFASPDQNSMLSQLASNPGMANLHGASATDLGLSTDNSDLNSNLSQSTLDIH
Chain of CREB-binding protein/Histone acetyltransferase p300 (Homo sapiens) (Q92793 whole entry, looked up): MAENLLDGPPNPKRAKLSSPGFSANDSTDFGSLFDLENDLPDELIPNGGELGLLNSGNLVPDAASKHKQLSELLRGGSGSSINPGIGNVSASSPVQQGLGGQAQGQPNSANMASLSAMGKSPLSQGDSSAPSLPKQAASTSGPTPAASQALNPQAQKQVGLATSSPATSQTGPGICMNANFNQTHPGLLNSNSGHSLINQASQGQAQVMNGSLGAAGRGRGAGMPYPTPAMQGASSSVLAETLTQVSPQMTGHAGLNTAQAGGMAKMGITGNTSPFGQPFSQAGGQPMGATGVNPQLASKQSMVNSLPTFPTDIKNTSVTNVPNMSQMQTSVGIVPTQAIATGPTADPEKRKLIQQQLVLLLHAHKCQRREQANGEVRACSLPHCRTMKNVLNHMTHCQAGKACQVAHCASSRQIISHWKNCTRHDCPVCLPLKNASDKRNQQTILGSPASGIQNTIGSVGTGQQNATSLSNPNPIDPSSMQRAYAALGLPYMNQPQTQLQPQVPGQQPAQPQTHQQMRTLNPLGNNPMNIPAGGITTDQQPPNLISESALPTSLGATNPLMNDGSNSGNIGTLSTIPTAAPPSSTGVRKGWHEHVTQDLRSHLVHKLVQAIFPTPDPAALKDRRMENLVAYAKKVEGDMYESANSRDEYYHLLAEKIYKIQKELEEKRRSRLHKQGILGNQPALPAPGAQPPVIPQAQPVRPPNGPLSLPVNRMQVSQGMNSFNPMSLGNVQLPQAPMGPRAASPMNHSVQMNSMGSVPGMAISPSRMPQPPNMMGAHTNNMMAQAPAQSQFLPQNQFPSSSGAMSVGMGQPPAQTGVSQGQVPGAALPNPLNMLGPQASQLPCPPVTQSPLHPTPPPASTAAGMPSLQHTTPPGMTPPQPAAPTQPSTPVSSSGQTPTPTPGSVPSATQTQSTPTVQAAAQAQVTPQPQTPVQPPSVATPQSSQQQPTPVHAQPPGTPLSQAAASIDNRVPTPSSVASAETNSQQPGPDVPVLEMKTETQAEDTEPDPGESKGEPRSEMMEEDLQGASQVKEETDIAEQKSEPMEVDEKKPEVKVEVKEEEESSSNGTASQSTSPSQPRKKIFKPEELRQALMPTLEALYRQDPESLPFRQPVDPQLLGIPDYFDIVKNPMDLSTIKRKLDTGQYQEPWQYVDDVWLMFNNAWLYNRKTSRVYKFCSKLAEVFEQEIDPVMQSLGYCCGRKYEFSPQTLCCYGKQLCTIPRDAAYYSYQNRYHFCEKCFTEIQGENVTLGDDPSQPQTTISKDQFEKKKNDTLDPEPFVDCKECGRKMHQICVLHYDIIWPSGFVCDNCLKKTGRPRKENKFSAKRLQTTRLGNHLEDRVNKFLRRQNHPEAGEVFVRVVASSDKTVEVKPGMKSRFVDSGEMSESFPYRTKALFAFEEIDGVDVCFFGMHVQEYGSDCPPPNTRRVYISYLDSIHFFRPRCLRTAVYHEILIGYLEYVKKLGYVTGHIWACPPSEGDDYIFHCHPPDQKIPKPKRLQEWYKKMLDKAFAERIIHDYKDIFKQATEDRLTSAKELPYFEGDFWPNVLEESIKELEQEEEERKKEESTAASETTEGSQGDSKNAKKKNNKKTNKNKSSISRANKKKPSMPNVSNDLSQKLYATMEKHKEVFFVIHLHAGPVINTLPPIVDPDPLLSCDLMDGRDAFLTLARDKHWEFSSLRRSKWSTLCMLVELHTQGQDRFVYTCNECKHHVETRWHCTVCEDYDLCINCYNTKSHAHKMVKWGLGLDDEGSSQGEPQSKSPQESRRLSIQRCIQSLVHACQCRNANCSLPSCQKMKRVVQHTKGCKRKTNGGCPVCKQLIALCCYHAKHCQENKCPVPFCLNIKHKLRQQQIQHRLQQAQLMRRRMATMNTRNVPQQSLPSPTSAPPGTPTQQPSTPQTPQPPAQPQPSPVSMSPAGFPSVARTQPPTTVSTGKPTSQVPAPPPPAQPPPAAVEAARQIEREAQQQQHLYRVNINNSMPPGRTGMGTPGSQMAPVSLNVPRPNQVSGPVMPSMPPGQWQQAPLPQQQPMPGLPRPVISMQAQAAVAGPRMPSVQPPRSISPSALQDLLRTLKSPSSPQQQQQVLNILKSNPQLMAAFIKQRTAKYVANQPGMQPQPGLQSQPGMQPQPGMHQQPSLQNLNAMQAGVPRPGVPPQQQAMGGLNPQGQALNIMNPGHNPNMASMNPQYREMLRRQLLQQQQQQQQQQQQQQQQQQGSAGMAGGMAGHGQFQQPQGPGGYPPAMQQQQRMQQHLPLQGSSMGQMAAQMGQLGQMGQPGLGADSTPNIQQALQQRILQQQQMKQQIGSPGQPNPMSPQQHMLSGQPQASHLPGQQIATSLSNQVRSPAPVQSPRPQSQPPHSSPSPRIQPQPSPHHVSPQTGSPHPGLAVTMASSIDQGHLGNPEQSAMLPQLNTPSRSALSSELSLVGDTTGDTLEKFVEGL

CNC(=O)Nc1ccc2c(c1)CCS21OC(=O)N(CC(=O)N(Cc2ccc(F)cc2)[C@@H](C)C(F)(F)F)C1=O (stereo partly specified)
inhibition (Adipocyte): Active | inhibition (Hepatocyte [1]): Active | inhibition (Hepatocyte [2]): inactive | Activity (Mus musculus [3]): Active | inhibition (Hepatocyte [4]): Active | Activity (Mus musculus [5]): ~14% | inhibition (Mus musculus [6]): Active | inhibition (Mus musculus [7]): Active | inhibition [8]: Active | inhibition (Mus musculus [9]): Active | inhibition (Mus musculus [10]): Active | inhibition (Mus musculus [11]): Active | inhibition (Mus musculus [12]): Active | inhibition (Mus musculus [13]): inactive | inhibition (Mus musculus [14]): Active | Activity (Mus musculus [15]): inactive
